Measured values reported in ChEMBL document CHEMBL1629690, “Development of hexadecyloxypropyl tenofovir (CMX157) for treatment of infection caused by wild-type and nucleoside/nucleotide-resistant HIV” (Antimicrob Agents Chemother, 2010).

Experiments:
PBMC [1] = assay: Cellular uptake in human PBMC at 1 uM after 24 hrs by MS/MS analysis; type: ADME, cell-based
Summary of the method: (§1)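 Human PBMCs, unstimulated or PHA/IL-2-stimulated, at 2 × 10^6 cells/ml in RPMI 1640 with 15% FBS, exposed 24 h at 37°C to final 0.01, 0.1, 1.0 or 10 μM of the prodrug, or 1.0 or 10 μM tenofovir. After cold saline washes the cells were counted and 1 × 10^7-cell pellets made. TFV, TFV-MP and TFV-PP were measured by ion-pairing LC with positive-ion electrospray MS as pmol/10^6 cells.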

PBMC [2] = assay: Cellular uptake in PHA/IL-2-stimulated human PBMC at 1 uM after 24 hrs by MS/MS analysis; type: ADME, cell-based; conditions: BLD = below limit of detection
Summary of the method: (§2)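 PHA-stimulated (4 μg/ml PHA, 48 to 72 h; 20 U/ml rhIL-2) human PBMCs at 2 × 10^6 cells/ml in RPMI 1640 with 15% FBS, given tenofovir or prodrug (final 0.01 to 10 μM) for 24 h at 37°C. Cells washed three times in cold 0.9% NaCl, counted, and 1 × 10^7 cell aliquots pelleted. TFV, TFV-MP and TFV-PP were separated by ion-pairing reverse-phase LC and detected by positive-ion electrospray MS. Output is pmol per 10^6 cells.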

[3] = tested on: Human immunodeficiency virus 1; assay: Antiviral activity against HIV1 isolate JR-CSF infected in human PBMC after 48 to 72 hrs by MTS assay in presence of 15% human serum; type: functional; conditions: Human immunodeficiency virus 1, JRCSF ISOLATE
Summary of the method: (§3)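 This is the PHA/IL-2 PBMC assay run with JR-CSF preincubated with 8 × 10^6 pooled cells for 1 h at 37°C. Cells were then spinoculated at 200 × g for 1 h and held 2 h more. Infected cells (2.5 × 10^4) were added, without virus washout, to wells holding uninfected PBMCs and compound. Medium had 15% FBS, plus 0, 10, 15, 20 or 30% human serum.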

PBMC [4] = assay: Cellular uptake in human PBMC at 0.01 uM assessed as TFV-monophosphate after 24 hrs by MS/MS analysis; type: ADME, cell-based; conditions: BLD = below limit of detection; summary of the method: as §1
[5] = tested on: Human immunodeficiency virus 1; assay: Antiviral activity against HIV1 subtype B isolate Ba-L infected in human MDM […] by MTS assay; type: functional, organism-based; conditions: Human immunodeficiency virus 1, isolate Ba-L
[6] = tested on: Human immunodeficiency virus 1; assay: Antiviral activity against HIV1 isolate JR-CSF infected in human PBMC after 48 to 72 hrs by MTS assay in presence of 30% human serum; type: functional; conditions: Human immunodeficiency virus 1, JRCSF ISOLATE; summary of the method: as §3
PBMC [7] = assay: Cellular uptake in PHA/IL-2-stimulated human PBMC at 0.1 uM assessed as TFV-diphosphate after 24 hrs by MS/MS analysis; type: ADME, cell-based
Summary of the method: (§4)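 PHA/IL-2-stimulated PBMCs at 2 × 10^6 cells/ml (5 × 10^7 per flask) were exposed for 24 h at 37°C. Cells were washed three times in cold 0.9% NaCl and counted by trypan blue. Aliquots of 1 × 10^7 cells were pelleted. TFV, TFV-MP and TFV-PP were separated by ion-pairing reverse-phase gradient LC and detected by positive electrospray. Results are given as pmol/10^6 cells.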

[8] = tested on: Human immunodeficiency virus 1; assay: Antiviral activity against HIV1 subtype C isolate 93MW959 infected in human PBMC after 48 to 72 hrs by MTS assay; type: functional, organism-based; conditions: Human immunodeficiency virus 1, isolate 93MW959
Summary of the method: (§5)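 Fresh donor PBMCs, HIV- and HBV-seronegative, were stimulated with 4 μg/ml PHA for 48 to 72 h and kept on 20 U/ml rhIL-2. Cells pooled from at least two donors were seeded at 5 × 10^4 per well and infected at MOI ~0.1. Nine compound concentrations were run in triplicate wells for 7 days.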

[9] = tested on: Human immunodeficiency virus 1; assay: Antiviral activity against HIV1 subtype B isolate 92TH014 infected in human MDM […] by MTS assay; type: functional, organism-based; conditions: Human immunodeficiency virus 1, isolate 92TH014
[10] = tested on: Human immunodeficiency virus 1; assay: Antiviral activity against HIV1 subtype B isolate 92BR014 infected in human PBMC after 48 to 72 hrs by MTS assay; type: functional, organism-based; conditions: Human immunodeficiency virus 1, isolate 92BR014; summary of the method: as §5
PBMC [11] = assay: Cellular uptake in PHA/IL-2-stimulated human PBMC at 10 uM assessed as TFV level after 24 hrs by MS/MS analysis; type: ADME, cell-based; summary of the method: as §2
PBMC [12] = assay: Cellular uptake in human PBMC at 0.1 uM assessed as TFV level after 24 hrs by MS/MS analysis; type: ADME, cell-based; summary of the method: as §1
[13] = tested on: Human immunodeficiency virus 1; assay: Antiviral activity against HIV1 isolate JR-CSF infected in human PBMC after 48 to 72 hrs by MTS assay in presence of 100% human serum; type: functional; conditions: Human immunodeficiency virus 1, JRCSF ISOLATE
Summary of the method: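 The value is an estimate for 100% human serum, extrapolated from JR-CSF EC50s measured in PHA/IL-2 PBMCs. Those assays used a virus preincubation/spinoculation step and contained 0 to 30% human serum on top of 15% FBS.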

[14] = tested on: Human immunodeficiency virus 1; assay: Antiviral activity against HIV1 subtype C isolate 91IN101 infected in human PBMC after 48 to 72 hrs by MTS assay; type: functional, organism-based; conditions: Human immunodeficiency virus 1, isolate 93IN101; in the assay text read “93IN101” for “91IN101”; summary of the method: as §5
[15] = tested on: Human immunodeficiency virus 1; assay: Antiviral activity against HIV1 isolate JR-CSF infected in human PBMC after 48 to 72 hrs by MTS assay in presence of 10% human serum; type: functional; conditions: Human immunodeficiency virus 1, JRCSF ISOLATE; summary of the method: as §3
[16] = tested on: Human immunodeficiency virus 1; assay: Antiviral activity against HIV1 isolate JR-CSF infected in human PBMC after 48 to 72 hrs by MTS assay; type: functional; conditions: Human immunodeficiency virus 1, JRCSF ISOLATE; summary of the method: as §3
PBMC [17] = assay: Cellular uptake in PHA/IL-2-stimulated human PBMC at 1 uM assessed as TFV level after 24 hrs by MS/MS analysis; type: ADME, cell-based; summary of the method: as §2
PBMC [18] = assay: Cellular uptake in PHA/IL-2-stimulated human PBMC at 0.1 uM assessed as TFV level after 24 hrs by MS/MS analysis; type: ADME, cell-based; conditions: BLD = below limit of detection; summary of the method: as §4
[19] = tested on: Human immunodeficiency virus 1; assay: Antiviral activity against HIV1 isolate JR-CSF infected in human PBMC after 48 to 72 hrs by MTS assay in presence of 20% human serum; type: functional; conditions: Human immunodeficiency virus 1, JRCSF ISOLATE; summary of the method: as §3
[20] = tested on: Human immunodeficiency virus 1; assay: Antiviral activity against HIV1 subtype B isolate ADA infected in human PBMC after 48 to 72 hrs by MTS assay; type: functional, organism-based; conditions: Human immunodeficiency virus 1, isolate ADA; summary of the method: as §5
PBMC [21] = assay: Cellular uptake in human PBMC at 1 uM assessed as TFV level after 24 hrs by MS/MS analysis; type: ADME, cell-based; summary of the method: as §1
[22] = tested on: Human immunodeficiency virus 1; assay: Antiviral activity against HIV1 group O isolate BCF03 infected in human PBMC after 48 to 72 hrs by MTS assay; type: functional, organism-based; conditions: Human immunodeficiency virus 1, isolate BCF03; summary of the method: as §5
PBMC [23] = assay: Cellular uptake in PHA/IL-2-stimulated human PBMC at 0.01 uM assessed as TFV level after 24 hrs by MS/MS analysis; type: ADME, cell-based; conditions: BLD = below limit of detection; summary of the method: as §4

C[C@H](Cn1cnc2c(N)ncnc21)OCP(=O)(O)O [TENOFOVIR ANHYDROUS]
Drug uptake (PBMC [1]): Not Active | Drug uptake (PBMC [2]): BLD

CCCCCCCCCCCCCCCCOCCCOP(=O)(O)CO[C@H](C)Cn1cnc2c(N)ncnc21 [TENOFOVIR EXALIDEX]
EC50 [3]: 6.4 nM | Drug uptake (PBMC [4]): BLD | EC50 [5]: 3.1 nM | EC50 [6]: 16 nM | Drug uptake (PBMC [7]): 0.25 pmol/10^6 cells | EC50 [8]: 2.8 nM | EC50 [9]: 3.1 nM | EC50 [10]: 1.5 nM | Drug uptake (PBMC [11]): 1.9 pmol/10^6 cells | Drug uptake (PBMC [12]): 0.05 pmol/10^6 cells | EC50 [13]: 53 nM | EC50 [14]: 2.8 nM | EC50 [15]: 4.6 nM | EC50 [16]: 1.5 nM | Drug uptake (PBMC [17]): 0.56 pmol/10^6 cells | Drug uptake (PBMC [18]): BLD | EC50 [19]: 11 nM | EC50 [20]: 1.5 nM | Drug uptake (PBMC [21]): 0.07 pmol/10^6 cells | EC50 [22]: 5 nM | Drug uptake (PBMC [23]): BLD
